Data: ChEMBL document CHEMBL1909620, “The development of N-α-(2-carboxyl)benzoyl-N(5)-(2-fluoro-1-iminoethyl)-l-ornithine amide (o-F-amidine) and N-α-(2-carboxyl)benzoyl-N(5)-(2-chloro-1-iminoethyl)-l-ornithine amide (o-Cl-amidine) as second generation protein arginine deiminase (PAD) inhibitors” (J Med Chem, 2011)
pEC50, pIC50, pKi: −log10 of the molar value. Activity calls are given as the source filed them. No cut-off for these calls is given here.

How the values were obtained:
[1] = biological target: Protein-arginine deiminase type-4 (Homo sapiens, UniProt Q9UM07); test: Irreversible inhibition of PAD4 assessed as hydrolysis of benzoyl-L-arginine ethyl ester preincubated for 15 mins measured after 15 mins by fluorometric analysis
HL-60 [2] = test: Cytotoxicity against human HL60 cells assessed as reduction in cell viability after 24 hrs by MTT assay relative to control; type: functional, cell-based; settings: HL-60, 24 h
Outline: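 HL60 cells grown in RPMI 1640 with 10% FBS and 1% penicillin-streptomycin at 37 °C, 5% CO2, used at 1 × 10^6 cells/mL. Compounds were added at 100 nM to 100 μM final and incubated 24 h. Viability was read by MTT-type assay as percent of control absorbance, with 1% Triton X-100 as the 100% kill control. Triplicates; EC50 from dose-response fit where possible.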

HL-60 [3] = test: Potentiation of doxorubicin-induced cytotoxicity against human HL60 cells assessed as reduction in cell viability at 0.1 to 1 uM after 24 hrs by MTT assay relative to control; type: functional
Outline: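 HL60 cells (RPMI 1640, 10% FBS, 37 °C, 5% CO2) were exposed for 24 h to doxorubicin alone or together with inhibitor at fixed levels. Viability was read by MTT assay as percent of control absorbance, run in triplicate. Doxorubicin EC50 came from dose-response fits. Interaction was scored by the additive model: observed/expected ratio <0.8 synergistic, 0.8–1.2 additive.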

TK6 [4] = test: Induction of apoptosis in human TK6 cells assessed as viable cells at 50 ug/ml after 2 hrs by annexin V/propidium iodide staining method relative to control; type: functional; settings: TK6, 2 h, read-out: Activity
Outline: (§1)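 TK6 human lymphoblastoid cells kept in exponential suspension culture in RPMI 1640 with 10% heat-inactivated calf serum, penicillin/streptomycin and 2 mmol/L L-glutamine at 37 °C, 5% CO2. Serum was cut to 1% 12 h before dosing at 50 μg/ml for the stated times. Cells were stained with Annexin V/propidium iodide and analysed as quadrant scatterplots.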

TK6 [5] = test: Induction of apoptosis in human TK6 cells assessed as early apoptotic cells at 50 ug/ml after 2 hrs by annexin V/propidium iodide staining method relative to control; type: functional; outline: as §1
TK6 [6] = test: Induction of apoptosis in human TK6 cells assessed as late apoptotic cells at 50 ug/ml after 2 hrs by annexin V/propidium iodide staining method relative to control; type: functional; outline: as §1
TK6 [7] = test: Induction of apoptosis in human TK6 cells assessed as necrotic cells at 50 ug/ml after 2 hrs by annexin V/propidium iodide staining method relative to control; type: functional; outline: as §1
TK6 [8] = test: Induction of apoptosis in human TK6 cells assessed as viable cells at 50 ug/ml after 4 hrs by annexin V/propidium iodide staining method relative to control; type: functional; settings: TK6, 4 h, read-out: Activity; outline: as §1
TK6 [9] = test: Induction of apoptosis in human TK6 cells assessed as late apoptotic cells at 50 ug/ml after 4 hrs by annexin V/propidium iodide staining method relative to control; type: functional; outline: as §1
TK6 [10] = test: Induction of apoptosis in human TK6 cells assessed as necrotic cells at 50 ug/ml after 4 hrs by annexin V/propidium iodide staining method relative to control; type: functional; outline: as §1
TK6 [11] = test: Induction of apoptosis in human TK6 cells assessed as viable cells at 50 ug/ml after 8 hrs by annexin V/propidium iodide staining method relative to control; type: functional; settings: TK6, 8 h, read-out: Activity; outline: as §1
TK6 [12] = test: Induction of apoptosis in human TK6 cells assessed as early apoptotic cells at 50 ug/ml after 8 hrs by annexin V/propidium iodide staining method relative to control; type: functional; outline: as §1
TK6 [13] = test: Induction of apoptosis in human TK6 cells assessed as late apoptotic cells at 50 ug/ml after 8 hrs by annexin V/propidium iodide staining method relative to control; type: functional; outline: as §1
TK6 [14] = test: Induction of apoptosis in human TK6 cells assessed as necrotic cells at 50 ug/ml after 8 hrs by annexin V/propidium iodide staining method relative to control relative to control; type: functional; outline: as §1
TK6 [15] = test: Induction of apoptosis in human TK6 cells assessed as induction of PARP cleavage at 50 ug/ml measured up to 8 hrs by Western blotting; type: functional, cell-based
Outline: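 TK6 cells were moved to 1% heat-inactivated calf serum RPMI 1640 12 h beforehand, then exposed to 50 μg/ml for time courses. PARP cleavage was detected by western blot with anti-PARP antibody, using GAPDH as loading control.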

HL-60 [16] = test: Induction of human HL60 cell differentiation assessed as increase in PAD4 expression level after 24 hrs by Western blotting; type: functional, cell-based
HL-60 [17] = test: Induction of human HL60 cell differentiation assessed as increase in PAD4 expression level at 1 to 10 uM by Western blotting; type: functional, cell-based; settings: TDE = time-dependent effect
[18] = biological target: Protein-arginine deiminase type-2 (Homo sapiens, UniProt Q9Y2J8); test: Irreversible inhibition of PAD2 assessed as hydrolysis of benzoyl-L-arginine ethyl ester preincubated for 15 mins measured after 15 mins by fluorometric analysis
HL-60 [19] = test: Induction of human HL60 cell differentiation assessed as increase in PAD4 expression level at 10 uM after 6 hrs by Western blotting; type: functional, cell-based
HL-60 [20] = test: Induction of human HL60 cell differentiation assessed as increase in PAD4 expression level at 1 uM after 12 hrs by Western blotting; type: functional, cell-based
HL-60 [21] = test: Induction of human HL60 cell differentiation assessed as increase in PAD4 expression level at 1 uM after 24 hrs by Western blotting; type: functional, cell-based
[22] = biological target: T1, Protein-arginine deiminase type-1 (Homo sapiens, UniProt Q9ULC6); test: Irreversible inhibition of PAD1 assessed as hydrolysis of benzoyl-L-arginine ethyl ester preincubated for 15 mins measured after 15 mins by fluorometric analysis
T1 sequence (Q9ULC6 whole entry): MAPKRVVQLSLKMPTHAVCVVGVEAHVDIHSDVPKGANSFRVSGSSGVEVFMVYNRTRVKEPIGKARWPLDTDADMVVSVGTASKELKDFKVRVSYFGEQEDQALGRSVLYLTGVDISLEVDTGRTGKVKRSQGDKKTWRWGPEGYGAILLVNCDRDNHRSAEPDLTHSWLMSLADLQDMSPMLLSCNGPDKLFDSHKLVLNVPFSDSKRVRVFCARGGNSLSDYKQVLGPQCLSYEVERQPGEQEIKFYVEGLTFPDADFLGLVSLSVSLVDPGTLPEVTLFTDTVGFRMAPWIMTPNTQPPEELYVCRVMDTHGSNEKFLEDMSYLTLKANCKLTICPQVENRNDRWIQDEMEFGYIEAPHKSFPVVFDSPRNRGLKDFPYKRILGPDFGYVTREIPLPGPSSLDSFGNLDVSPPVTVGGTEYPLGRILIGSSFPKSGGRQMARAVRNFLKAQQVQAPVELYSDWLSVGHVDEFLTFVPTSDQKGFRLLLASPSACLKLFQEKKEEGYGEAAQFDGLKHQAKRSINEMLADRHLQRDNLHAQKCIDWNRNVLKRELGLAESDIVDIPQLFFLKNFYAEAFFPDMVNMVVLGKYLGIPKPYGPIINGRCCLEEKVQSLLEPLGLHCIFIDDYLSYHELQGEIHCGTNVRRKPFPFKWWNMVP

[23] = biological target: T2, Protein-arginine deiminase type-3 (Homo sapiens, UniProt Q9ULW8); test: Irreversible inhibition of PAD3 assessed as hydrolysis of benzoyl-L-arginine ethyl ester preincubated for 15 mins measured after 15 mins by fluorometric analysis
T2 sequence (Q9ULW8 whole entry): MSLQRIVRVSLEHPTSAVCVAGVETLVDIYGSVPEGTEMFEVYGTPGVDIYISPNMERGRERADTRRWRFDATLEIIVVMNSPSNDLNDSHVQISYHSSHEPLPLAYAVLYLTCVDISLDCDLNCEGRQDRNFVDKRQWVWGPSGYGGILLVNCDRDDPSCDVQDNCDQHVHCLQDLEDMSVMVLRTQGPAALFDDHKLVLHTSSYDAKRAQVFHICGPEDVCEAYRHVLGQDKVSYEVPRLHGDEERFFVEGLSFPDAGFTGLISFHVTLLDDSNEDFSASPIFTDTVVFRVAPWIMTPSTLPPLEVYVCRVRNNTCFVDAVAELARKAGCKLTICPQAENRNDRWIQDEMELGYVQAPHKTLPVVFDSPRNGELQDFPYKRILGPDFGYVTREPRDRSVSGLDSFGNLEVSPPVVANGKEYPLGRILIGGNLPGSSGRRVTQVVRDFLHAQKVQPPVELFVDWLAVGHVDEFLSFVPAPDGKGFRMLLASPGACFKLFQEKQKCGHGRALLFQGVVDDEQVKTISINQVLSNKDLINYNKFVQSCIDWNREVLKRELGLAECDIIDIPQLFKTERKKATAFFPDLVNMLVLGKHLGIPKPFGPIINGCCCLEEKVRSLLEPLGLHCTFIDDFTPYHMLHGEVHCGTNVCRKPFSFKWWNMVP

TK6 [24] = test: Induction of apoptosis in human TK6 cells assessed as early apoptotic cells at 50 ug/ml after 4 hrs by annexin V/propidium iodide staining method relative to control; type: functional

Chain of Protein-arginine deiminase type-4 (Q9UM07 whole entry): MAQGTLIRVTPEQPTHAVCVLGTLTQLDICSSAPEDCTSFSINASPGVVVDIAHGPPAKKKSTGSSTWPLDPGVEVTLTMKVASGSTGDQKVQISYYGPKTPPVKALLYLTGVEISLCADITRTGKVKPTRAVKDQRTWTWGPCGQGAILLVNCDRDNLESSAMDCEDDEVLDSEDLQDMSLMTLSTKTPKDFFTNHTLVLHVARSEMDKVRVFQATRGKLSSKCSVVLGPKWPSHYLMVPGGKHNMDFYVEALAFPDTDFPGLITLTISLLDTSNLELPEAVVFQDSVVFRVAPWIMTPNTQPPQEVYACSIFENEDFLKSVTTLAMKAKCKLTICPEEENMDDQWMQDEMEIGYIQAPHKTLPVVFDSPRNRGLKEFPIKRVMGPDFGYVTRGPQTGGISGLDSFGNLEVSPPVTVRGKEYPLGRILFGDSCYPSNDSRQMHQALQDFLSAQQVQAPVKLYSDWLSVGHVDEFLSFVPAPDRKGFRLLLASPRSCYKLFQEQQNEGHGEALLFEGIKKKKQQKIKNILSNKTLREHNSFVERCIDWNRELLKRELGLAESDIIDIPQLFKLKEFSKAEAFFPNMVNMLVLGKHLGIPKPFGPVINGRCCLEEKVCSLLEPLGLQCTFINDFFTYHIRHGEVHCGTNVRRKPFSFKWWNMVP
Chain of Protein-arginine deiminase type-2 (Q9Y2J8 whole entry): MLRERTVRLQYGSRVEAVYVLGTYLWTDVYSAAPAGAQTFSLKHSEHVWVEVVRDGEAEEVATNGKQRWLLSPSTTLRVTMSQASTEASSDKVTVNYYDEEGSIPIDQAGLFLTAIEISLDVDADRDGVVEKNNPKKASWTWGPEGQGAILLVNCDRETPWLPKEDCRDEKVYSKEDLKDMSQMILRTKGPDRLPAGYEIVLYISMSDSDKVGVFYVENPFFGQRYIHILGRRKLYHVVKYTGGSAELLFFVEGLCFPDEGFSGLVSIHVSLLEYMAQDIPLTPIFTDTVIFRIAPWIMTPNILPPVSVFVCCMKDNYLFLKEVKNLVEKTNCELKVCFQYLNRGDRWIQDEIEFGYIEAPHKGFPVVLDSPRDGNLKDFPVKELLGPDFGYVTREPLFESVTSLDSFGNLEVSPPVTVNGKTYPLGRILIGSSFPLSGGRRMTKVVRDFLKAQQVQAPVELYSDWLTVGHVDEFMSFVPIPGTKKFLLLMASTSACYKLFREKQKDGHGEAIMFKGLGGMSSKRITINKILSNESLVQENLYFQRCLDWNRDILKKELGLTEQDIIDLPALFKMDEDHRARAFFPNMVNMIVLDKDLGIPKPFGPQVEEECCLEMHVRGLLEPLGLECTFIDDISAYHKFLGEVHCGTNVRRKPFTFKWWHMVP

For `N=C(CF)NCc1ccccc1`, the pIC50 [1] was < 3.00.
`N=C(CF)NCc1ccc(C[C@H](NC(=O)c2ccccc2)C(N)=O)cc1` was tested, and the pIC50 [1] was < 3.00.
With `CCCNC(=N)CF` the pIC50 [1] was < 3.00.
For `N=C(N)CF`, the pIC50 [1] was < 2.00.
Compound `N=C(CF)Nc1cccc([C@H](NC(=O)c2ccccc2)C(N)=O)c1` has a pIC50 [1] of 2.68.
Work on `N=C(CF)NCCC[C@H](NC(=O)c1c[nH]cn1)C(N)=O` yielded a pIC50 [1] of 3.64.
With `N=C(CF)Nc1ccccc1` the pIC50 [1] was < 3.30.
For `COc1cccc2c1C(=O)c1c(O)c3c(c(O)c1C2=O)C[C@@](O)(C(=O)CO)C[C@@H]3O[C@H]1C[C@H](N)[C@H](O)[C@H](C)O1` [DOXORUBICIN], the pEC50 (HL-60 [2]) was 5.60 and the “fold change (FC)” value (HL-60 [3]) was 6.
`N=C(CF)NCCC[C@H](NC(=O)c1ccccc1C(=O)O)C(N)=O.O=C(O)C(F)(F)F` showed a viability at 50 µg/mL (TK6 [4]) of 88%, an Activity (TK6 [5]) of 8.3% and an Activity (TK6 [6]) of 3.3%. For the same compound, the Activity (TK6 [7]) was 0.3%, the viability at 50 µg/mL (TK6 [8]) was 74.9% and the Activity (TK6 [9]) was 4.8%. For the same compound, the Activity (TK6 [10]) was 0.3%, the viability at 50 µg/mL (TK6 [11]) was 60.1% and the Activity (TK6 [12]) was 27.7%. The Activity (TK6 [13]) was 11.9%, the Activity (TK6 [14]) was 0.3% and the Activity (TK6 [15]) was “Active”. For the same compound, the Activity (HL-60 [16]) was “Dose-dependent effect”, the Activity (HL-60 [17]) was “tde” and the pIC50 [18] was ≤ 4.30. For the same compound, the Activity (HL-60 [19]) was “Active”, the Activity (HL-60 [20]) was “Active” and the Activity (HL-60 [21]) was “Active”.
`N=C(CF)NCCC[C@H](NC(=O)c1ccccc1)C(N)=O` showed a pIC50 [22] of 4.54, a pKi [22] of 3.96 and a pIC50 [23] of 3.44. The pKi [23] was 3.53.
In the case of `N=C(CF)Nc1cccc(C[C@H](NC(=O)c2ccccc2)C(N)=O)c1`, the pIC50 [1] was 3.51.
`N=C(CF)NCCC[C@H](NS(=O)(=O)c1ccccc1)C(N)=O` showed a pIC50 [1] of 3.30.
Compound `N=C(CCl)NCCC[C@H](NC(=O)c1ccccc1)C(N)=O.O=C(O)C(F)(F)F` has a viability at 50 µg/mL (TK6 [4]) of 85.6%, an Activity (TK6 [5]) of 7.5% and an Activity (TK6 [6]) of 6.8%. For the same compound, the Activity (TK6 [7]) was 0.1%, the viability at 50 µg/mL (TK6 [8]) was 78.8% and the Activity (TK6 [24]) was 11.9%. It also gave an Activity (TK6 [9]) of 8.9%, an Activity (TK6 [10]) of 0.4% and a viability at 50 µg/mL (TK6 [11]) of 46.2%. For the same compound, the Activity (TK6 [12]) was 20.4%, the Activity (TK6 [13]) was 32.6% and the Activity (TK6 [14]) was 0.8%. The Activity (TK6 [15]) was “Active”.
For `N=C(CF)NCCCCNC(=O)c1ccccc1`, the pIC50 [1] was < 3.00.
In the case of `N=C(CF)NCCCCNS(=O)(=O)c1ccccc1`, the pIC50 [1] was < 3.00.
For `N=C(CCl)NCCC[C@H](NC(=O)c1ccccc1C(=O)O)C(N)=O`, the Activity (HL-60 [16]) was “Dose-dependent effect”, the Activity (HL-60 [17]) was “tde” and the Activity (HL-60 [19]) was “Active”. The Activity (HL-60 [20]) was “Active” and the Activity (HL-60 [21]) was “Active”.
`N=C(CF)Nc1ccc(C[C@H](NC(=O)c2ccccc2)C(N)=O)cc1` showed a pIC50 [1] of 3.51.
